{"source": "paper PMC4128174", "about": "(European journal of medicinal chemistry, 2014)", "key": {"[1]": {"test": "Cell permeability", "assay_type": "in vitro ADME"}, "[2]": {"target": "T1, Human recombinant IDE (IDEwt) (Homo sapiens, UniProt P14735)", "T1 sequence (P14735 1-1019)": "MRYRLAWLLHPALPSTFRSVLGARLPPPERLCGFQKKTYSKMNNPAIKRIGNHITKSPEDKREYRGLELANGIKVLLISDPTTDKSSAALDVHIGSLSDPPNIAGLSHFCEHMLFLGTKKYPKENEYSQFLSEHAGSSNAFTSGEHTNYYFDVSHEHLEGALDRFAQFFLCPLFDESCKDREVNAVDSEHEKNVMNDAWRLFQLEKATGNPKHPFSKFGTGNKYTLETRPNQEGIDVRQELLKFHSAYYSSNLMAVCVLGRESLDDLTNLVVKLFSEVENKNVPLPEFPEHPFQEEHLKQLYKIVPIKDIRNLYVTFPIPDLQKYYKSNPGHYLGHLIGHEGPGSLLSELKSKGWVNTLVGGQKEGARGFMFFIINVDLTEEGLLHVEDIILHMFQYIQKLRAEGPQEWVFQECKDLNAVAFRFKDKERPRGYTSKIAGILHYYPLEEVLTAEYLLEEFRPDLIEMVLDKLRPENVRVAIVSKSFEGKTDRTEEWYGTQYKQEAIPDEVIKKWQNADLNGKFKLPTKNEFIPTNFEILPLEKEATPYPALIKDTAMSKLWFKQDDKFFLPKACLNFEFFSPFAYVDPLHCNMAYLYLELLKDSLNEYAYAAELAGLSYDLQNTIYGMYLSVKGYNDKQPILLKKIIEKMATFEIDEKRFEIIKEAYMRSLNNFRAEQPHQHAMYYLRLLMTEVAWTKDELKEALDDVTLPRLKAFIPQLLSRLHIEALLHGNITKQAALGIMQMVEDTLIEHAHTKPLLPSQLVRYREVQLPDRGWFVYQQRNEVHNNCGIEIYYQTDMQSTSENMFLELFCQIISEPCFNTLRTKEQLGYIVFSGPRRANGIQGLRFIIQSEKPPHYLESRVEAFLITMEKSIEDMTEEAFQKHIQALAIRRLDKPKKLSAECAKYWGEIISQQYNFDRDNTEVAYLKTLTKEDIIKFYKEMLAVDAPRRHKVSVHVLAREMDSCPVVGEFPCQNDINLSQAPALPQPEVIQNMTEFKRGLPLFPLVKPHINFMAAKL", "assay_type": "biochemical", "conditions": "for activity on Aβ16–23 hydrolysis (in words): IDEwt"}, "[3]": {"target": "T2, IDE E341A (Homo sapiens, UniProt P14735, E341A)", "T2 sequence (P14735 1-1019 E341A)": "T1 sequence (P14735 1-1019) with E341A", "test": "Hydrolysis of dual labelled Aβ16–23 by the E341A exosite mutant", "assay_type": "biochemical"}, "[4]": {"target": "T3, hIDE (Homo sapiens, UniProt P14735)", "T3 sequence (P14735 1-1019)": "T1 sequence (P14735 1-1019)", "test": "Hydrolysis of unlabelled native insulin by hIDE", "assay_type": "biochemical", "conditions": "at 100µM"}, "[5]": {"tested_on": "hepatocytes", "test": "Repression of PEPCK by insulin on hepatocytes", "assay_type": "cell-based"}, "[6]": {"test": "LogD7.4, PBS/octanol partition from a DMSO stock solution", "assay_type": "physicochemical", "conditions": "compared with 5"}, "[7]": {"test": "Solubility in PBS from a DMSO stock solution", "assay_type": "physicochemical"}, "[8]": {"tested_on": "SH-SY5Y neuroblastoma cells (APPswe, APPwt)", "test": "Cellular assay in the amyloid pathway", "assay_type": "cell-based, human", "in_short": "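SH-SY5Y cells stably expressing human APP751 Swedish or […], grown in DMEM/10% FCS at 37 °C, 5% CO2. Treated 24 h after seeding with vehicle or test compound (10 mM DMSO stock). Medium cleared at 1000 × g and assayed by ELISA: Aβ1–40 diluted 1:10, Aβ1–42 undiluted. Duplicates from three experiments, normalised to untreated cells. RIPA lysates immunoblotted: 12 µg Bis-Tris gel; CTFs 30 µg Tris-Tricine gel.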"}, "[9]": {"tested_on": "β-pancreatic cells", "test": "Insulin secretion by β-pancreatic cells", "assay_type": "cell-based"}, "[10]": {"test": "Cell medium stability", "assay_type": "in vitro ADME"}, "[11]": {"conditions": "0.1 or 10 µM, 24 h and 48 h, APPswe and APPwt SY5Y"}}, "note": "Residue numbers refer to the chain shown, from its start."}
{"smiles": "CNC(=O)[C@H](Cc1c[nH]cn1)NC(=O)CN(CCCc1ccccc1)CC(=O)O", "note": "[Compound 5, ((((S)-2-(1H-Imidazol-4-yl)-1-methylcarbamoyl-ethylcarbamoyl)-methyl)-(3-phenylpropyl)-amino)-acetic acid]", "values": [{"measurement": "crossing of cell membranes (in words)", "setting": "[1]", "value": "does not cross easily cell membranes"}]}
{"smiles": "COC(=O)[C@H](Cc1ccccc1)NC(=O)CN(CC(=O)O)Cc1ccccc1", "note": "[Compound 6, (S)-2-(2-(Benzyl-carboxymethyl-amino)-acetylamino)-3-phenyl-propionic acid methyl ester]", "values": [{"measurement": "activity on Aβ16–23 hydrolysis (in words)", "setting": "[2]", "value": "completely abolish activity"}]}
{"smiles": "O=C(O)CN(CCN(CC(=O)O)CC(=O)O)CC(=O)O", "note": "[EDTA, reference compound]", "values": [{"measurement": "inhibition by reference inhibitor", "setting": "[2]; at 2 mM", "value": 100, "unit": "%"}]}
{"smiles": "COC(=O)[C@H](Cc1c[nH]cn1)NC(=O)CN(CC(=O)O)C(=O)c1ccccc1", "note": "[Compound 7, (S)-2-(2-(Benzoyl-carboxymethyl-amino)-acetylamino)-3-(1H-imidazol-4-yl)-propionic acid methyl ester]", "values": [{"measurement": "activity on Aβ16–23 hydrolysis (in words)", "setting": "[2]", "value": "completely abolish activity"}]}
{"smiles": "COC(=O)[C@H](Cc1c[nH]cn1)NC(=O)CN(CC(=O)O)Cc1ccccc1", "note": "[Compound 1, (S)-2-[2-(Benzyl-carboxymethyl-amino)-acetylamino]-3-(1H-imidazol-4-yl)-propionic acid methyl ester]", "values": [{"measurement": "behaviour as inhibitor", "setting": "[3]", "value": "full inhibitor"}]}
{"smiles": "CNC(=O)[C@H](Cc1c[nH]cn1)NC(=O)CN(CCCc1ccccc1)CC(=O)OC", "note": "[Compound 8, ((((S)-2-(1H-Imidazol-4-yl)-1-methylcarbamoyl-ethyl-carbamoyl)-methyl)-(3-phenylpropyl)-amino)-acetic acid methyl ester]", "values": [{"measurement": "residual activation of insulin hydrolysis", "setting": "[4]", "value": "50 % of 5 activity"}, {"measurement": "repression of PEPCK by insulin on hepatocytes", "setting": "[5]", "value": "nor modify"}, {"measurement": "logD7.4 (in words)", "setting": "[6]", "value": "higher"}, {"measurement": "solubility (in words)", "setting": "[7]", "value": "good solubility"}, {"measurement": "effect on APP holoproteins and on CTFs", "setting": "[8]", "value": "No effect"}, {"measurement": "extracellular levels of Aβ1–40", "setting": "[8]; [11]", "value": "dose-dependent increase"}, {"measurement": "extracellular levels of Aβ1–42", "setting": "[8]; [11]", "value": "dose-dependent increase"}, {"measurement": "level of insulin secreted by β-pancreatic cells", "setting": "[9]", "value": "did neither affect"}, {"measurement": "half-life", "setting": "[10]", "value": 11.3, "unit": "h"}]}
